Screening results as filed in PubChem BioAssay.
TLR4-MyD88 BLA: blocks binding of human TLR4 to MyD88 | HeLa CL3-4 TLR4/MyD88 BLA complementation, FRET ratio | inhibition, % at 8.4 µM | 200,000 tested, 0.18% active; in the data active means inhibition above about 25%
NOD2 RIPK2 PPI: NOD2-RIPK2 protein interaction inhibition | 360,000 tested, 0.38% active | AID 624267 | inhibition, % at 4.98 µM | CHO BLA complementation NOD2-RIPK2, CCF4 ratio | O43353; in the data active means inhibition above about 21%
UPR CHOP act: apoptotic UPR (CHOP) activation | CHO-CHOP luciferase reporter, luminescence; percent of tunicamycin response over DMSO baseline | 330,000 tested, 0.34% active | activation, % at 10 µM | AID 449763;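 active means at 10 µM dose, activation of 40% or more, normalized to positive control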
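System: CHO-CHOP luciferase reporter cell line | Buffer or medium: F12 medium containing 10% fetal bovine serum | Doses: One dose, 10 µM in 0.5% DMSO | Times: 6 h compound exposure at 37 °C after overnight seeding | Signal: Luciferase luminescence | Read-out: % activation vs tunicamycin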
TLR9-MyD88 block: inhibitors of human TLR9-MyD88 binding; Q9NR96+Q99836; CHO BLA complementation TLR9-MyD88, CCF4 FRET ratio; inhibition, % at 4.98 µM; 340,000 tested, 0.21% active;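 active means inhibition above the mean over all tested compounds plus 3 SD, cut at about 21% in these data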
UPR XBP1 act: adaptive UPR (XBP1) activation; CHO-XBP1 luciferase reporter, IRE1-XBP1 UPR activation, luminescence; percent of tunicamycin response, DMSO as zero; activation, % at 20 µM; 330,000 tested, 0.33% active; AID 463104;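 active means versus positive control, 20 µM dose yields 30% or more activation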
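Material: CHO cell line with stable XBP1 luciferase reporter; buffer or medium: F12 medium containing 10% fetal bovine serum; compound: single point, 20 µM final compound, 1% DMSO; incubation: 6 h treatment, 37 °C; measured by: glow luminescence from Steady-Glo reagent; evaluation: activation, % of tunicamycin; control set: tunicamycin high, DMSO low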
CHOP inhibitor: blocks CHOP induction under ER stress; CHO-K1 CHOP-promoter luciferase, tunicamycin-induced, 15-18 h; inhibition, % at 10 µM; 220,000 tested, 3.8% active;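 active means compounds that reduced the stress-induced luciferase reporter signal by more than about 70% of percent inhibition, limit read from the data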
A number is an active result; – = inactive; · = not tested or not shown; ! = not confirmed by another sample. The entries come from a sample that favours hits as a whole.

SMILES | TLR4-MyD88 BLA | NOD2 RIPK2 PPI | UPR CHOP act | TLR9-MyD88 block | UPR XBP1 act | CHOP inhibitor
Clc1ccc(-n2nnc(-c3nccs3)n2)cc1Cl | – | – | – | – | – | –
CC(C)CNC(=O)[C@@H]1CSC2c3ccccc3C(=O)N21 (stereo partly drawn) | · | – | – | – | – | ·
CCNC(=O)C1(C)CCCN(C(=O)c2ccc(F)c(C)c2)C1 (stereo not drawn) | · | – | · | · | · | ·
O=C(COc1ccc(Br)cc1Cl)NC1CCCCC1 | – | – | – | – | – | 71
CC1=C(C)C(=O)C(CCCCC#CCCCC#CCO)=C(C)C1=O | – | – | – | – | – | 73!
CCOC(=O)C1=C(C)NC(C)=C(C(=O)OCC)C1c1ccccc1/C=C/C(=O)OC(C)(C)C | · | · | – | · | 39.0 | ·
Cc1ccc2oc(=O)n(Cc3ccccc3OC(C)C)c2c1 | – | – | – | – | – | 84
Cc1cc(OCc2nnc(SCC(=O)OC3CCCCC3)o2)ccc1Cl | – | – | – | – | – | –
O=C(OCCN1CCN(C2=NS(=O)(=O)c3ccccc32)CC1)c1cccc(Br)c1 | · | – | – | – | – | ·
CCOc1ccccc1C(=O)Nc1nnc(C(C)C)s1 | – | – | – | – | – | 76
Cc1ccc2nc(-c3sc4nc(C)cc(C)c4c3N)[nH]c2c1 | – | – | – | – | – | 91
O=C(N/N=C/c1c[nH]c2ccccc12)c1sc2ccccc2c1Cl | – | – | – | – | – | –
N#Cc1cc2c(nc1SC1CC(=O)N(c3ccccc3)C1=O)CCC2 (stereo not drawn) | – | – | · | – | · | 83.6
CCOC(=O)c1cccc(NC(=O)CCc2nc(-c3ccc(C)cc3)no2)c1 | – | – | – | – | – | –
C/C(=N\NC(=O)c1ccncc1)c1cccc(NC(=O)c2ccc(Cl)s2)c1 | · | – | – | – | – | ·
O=C1N(Cc2ccccc2)c2ccc(Br)cc2[C@]12C[C@H](O)CO2 | · | – | · | · | · | ·
S=c1nc(-c2ccco2)[nH][nH]1 | – | – | – | – | – | 74
O=C(Nc1ccc(Br)cc1)c1cccn1-c1ncc(C(F)(F)F)cc1Cl | – | – | – | – | – | 95
CSc1nc(C)cc(SCC(=O)Nc2ccc(Cl)cc2Cl)n1 | – | – | – | – | – | 87.0
Cc1nn(-c2ccc(F)cc2)c(Cl)c1/C=C1\C(=O)Nc2ccccc21 | – | – | – | – | – | 94
Cc1cccc(NC(=O)Cn2c(O)c(N=NC(=O)c3ccccc3O)c3ccccc32)c1 | – | – | – | – | – | 83
CC(C)Oc1ccc(C(=O)Nc2ccc(N3CCCC3)cc2)cc1 | – | – | – | – | – | 73
COc1ccc(NC(=O)C(C2CC2)n2c(=O)c(-c3ccco3)nc3ccccc32)cc1 (stereo not drawn) | · | – | · | · | · | ·
Cc1ccc2nc(N3C(=O)C(O)=C(C(=O)c4ccco4)C3c3cccs3)sc2c1 (stereo not drawn) | – | – | – | – | – | 94
CC(=O)C1=NN(c2ccccc2)C(c2ccc3c(c2)OCO3)N1c1ccc(N2CCOCC2)cc1 (stereo not drawn) | – | – | – | – | – | –
SMILES | TLR4-MyD88 BLA | NOD2 RIPK2 PPI | UPR CHOP act | TLR9-MyD88 block | UPR XBP1 act | CHOP inhibitor
O=C(Nc1ccc(S(=O)(=O)N2CCCCC2)cc1)c1ccc(CN2CCc3ccccc3C2)cc1 | – | – | – | – | – | 80
Cn1c2ccccc2c2cnn(CC(=O)Nc3ccc(F)cc3F)c(=O)c21 | · | – | – | – | – | 88
Brc1ccc(-c2ccc(C3Nc4cccc5cccc(c45)N3)o2)cc1 | · | · | – | · | 37.1 | ·
O=C(Cc1c(Cl)cccc1Cl)NCCc1ccc(Cl)cc1 | – | – | – | – | – | 75
CN(c1ccc([N+](=O)[O-])cc1C(=O)Nc1ccccc1)C1CCCCC1 | – | – | – | – | – | –
Nc1nc(/C=C/c2ccc(F)cc2)nc(-c2ccccc2O)n1 | – | – | – | – | – | 80
CC1=C(C(=O)N(C(C)C)C(C)C)CC(CC(=O)NCc2ccco2)C(=O)N1CCCN1CCCC1=O (stereo not drawn) | · | – | · | · | · | ·
COc1ccc2c(c1)c1nc3ccccc3nc1n2Cc1ccc(OC)c(OC)c1 | – | – | · | – | · | 84.7
COc1ccc2oc(=O)c(C(=O)Nc3cccc(C)c3)cc2c1 | – | – | – | – | – | 82
CCN(CC)S(=O)(=O)c1ccc(C)c(NC(=S)N2CCN(c3ccccn3)CC2)c1 | · | – | – | – | – | ·
CCCn1c(N/N=C\C=C\c2ccccc2)nc2c1c(=O)[nH]c(=O)n2C | – | – | – | – | – | 93
Cc1cc(C)c2c(N)c(S(=O)(=O)Cc3ccccc3)sc2n1 | – | – | – | – | – | –
CCc1c(C)sc(NC(=O)c2cc(-c3ccc(OC)c(OC)c3)on2)c1C#N | – | – | – | – | – | 83
O=C(COC(=O)CC1SC(N2CCCC2)=NC1=O)Nc1ccc(Br)cc1 (stereo not drawn) | · | – | – | – | – | ·
C/C(=N\NC(=O)c1ccccc1NC(=O)c1ccc(Cl)cc1)c1ccncc1 | – | – | – | – | – | 72
O=C(NCc1ccc(F)c(F)c1)C1Cc2c(-c3ccc4c(c3)OCO4)ccnc2O1 (stereo not drawn) | · | – | · | · | · | ·
Cc1oc(-c2ccc3c(c2)OCCO3)cc1C(=O)NCC(=O)O | – | – | – | – | – | –
CCCCOC(=O)CSc1nnc(-c2ccc(Cl)cc2Cl)o1 | – | – | – | – | – | 71
O=C(Nc1nnc(-c2ccc3c(c2)OCCO3)o1)c1ccc(Cc2ccccc2)cc1 | – | – | – | – | – | 97
COc1cccc(CNc2ccc(S(=O)(=O)N3CCCC3)cn2)c1 | · | – | – | – | – | ·
COc1cccc(-n2nnnc2SCC(=O)N2CCCc3ccccc32)c1 | – | – | – | – | – | 70
CC(=O)N1Cc2cc([N+](=O)[O-])ccc2Oc2ccccc21 | – | – | – | – | – | –
O=C(Nc1ccc(S(=O)(=O)Nc2cnc3ccccc3n2)cc1)c1cccc(OC(F)F)c1 | · | – | – | – | – | ·
COc1ccc(CCNc2oc(COc3ccccc3F)nc2C#N)cc1 | – | – | – | – | – | 87
COc1ccc(NC(=O)CN2CCC(C(N)=O)(N3CCCCC3)CC2)c(OC)c1 | – | – | – | – | – | –
CN(C(=O)c1cccc(NC(=O)Cc2cccc(NC(=O)C3CCCN(C(=O)C4CCCCC4)C3)c2)c1)C1CC1 (stereo not drawn) | · | – | · | – | · | ·
